Experimental data as given in PubChem BioAssay AID504392 (Broad Institute, 2011).
Values without a mark were called inactive.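 Rule for the calls: active = fitted curve rising past 10% caspase activation at or below the top valid dose; inactive = activity opposite to the expected rise, or the rest.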

Assay: caspase activation in wild-type MEFs, dose response, counter-screen for Bcl2-A1 inhibitor project, cell-based, wild-type MEF, caspase luminescence, dry powder, set 2 (AID 504392)
Details: CaspaseGlo luminescence, 3 h; series mostly up to 35 µM; caspase activation: at the top concentration
In short: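 Material: unprimed wild-type MEF cells; amount: 2500 cells per well; read-out basis: caspase activation; doses: pin-transferred compound; medium: RPMI-1640 growth medium with 10% FBS; timing: 3 h compound at 37 °C, 1 h reagent at RT; signal: CaspaseGlo luminescence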

SMILES	caspase activation [%]
O=c1oc2ccccc2c(Cl)c1[N+](=O)[O-]	-2.49
O=C(Oc1cccc(/C=N/Nc2nc(Nc3ccccc3)nc(N3CCOCC3)n2)c1)c1ccco1	0.185
CCOCCCNc1c([N+](=O)[O-])c(=O)n(C)c2ccccc12	-0.369
Cn1c(=O)c([N+](=O)[O-])c(Oc2ccccc2)c2ccccc21	0.176
Cn1c(=O)c([N+](=O)[O-])c(Nc2ccc(Cl)cc2)c2ccccc21	0.621
Cc1ccc(Sc2c([N+](=O)[O-])c(=O)n(C)c3ccccc23)cc1	1.94
CN1C(=O)C(C)(C)N(Cc2ccccc2)c2ccccc21	-0.09
Cc1ccc(Sc2c([N+](=O)[O-])cnc3ccccc23)cc1	0.971
Cc1ccc(Nc2c([N+](=O)[O-])c(=O)n(C)c3ccccc23)cc1	0.135
Cn1c(=O)c([N+](=O)[O-])c(-n2cnc3ccccc32)c2ccccc21	2.49
O=c1oc2ccccc2c(Sc2ccccc2)c1[N+](=O)[O-]	-2.63
O=c1oc2ccccc2c(Nc2cc(Cl)cc(Cl)c2)c1[N+](=O)[O-]	-0.747
CCSc1c([N+](=O)[O-])c(=O)oc2ccccc12	-0.856
CCOC(=O)N1CCN(c2c([N+](=O)[O-])c(=O)n(C)c3ccccc23)CC1	0.376
O=c1oc2ccccc2c(N2CCCCC2)c1[N+](=O)[O-]	-1.15
Cc1ccc(Sc2cc(=O)n(C)c3ccccc23)cc1	-2.63
Cc1ccc(Nc2c([N+](=O)[O-])c(=O)oc3ccccc23)cc1	0.158
Cc1ccc(Sc2c([N+](=O)[O-])c(=O)oc3ccccc23)cc1	-1.99
O=[N+]([O-])c1cnc2ccccc2c1Sc1ccccc1	-0.231
Cn1c(=O)c([N+](=O)[O-])c(Cl)c2ccccc21	-0.325
